What was measured:
L1210 [1] = test: Antitumor activity against mouse L1210 cells allografted in BDF1 mouse assessed as increase of host life span at 6.25 mg/kg, ip qd for 5 days; assay type: functional; details: route intraperitoneal
In short: (§1)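 BDF1 mice were given 1×10^5 L1210 cells ip. Compound was dissolved or suspended in 0.9% NaCl with 0.1% HCO-60 and given ip daily for 5 days, starting 24 h after inoculation. Groups had 6–10 mice. ILS = (T/C − 1) × 100, from mean survival time of treated versus control mice, observed over 60 days.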

L1210 [2] = test: Antitumor activity against mouse L1210 cells allografted in BDF1 mouse assessed as increase of host life span at 100 mg/kg, po qd for 5 days; assay type: functional
In short: (§2)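 L1210 cells (1×10^5) were implanted ip in BDF1 mice. Oral dosing began 24 h later and ran once daily for 5 days, with compound in 0.9% saline containing 0.1% HCO-60 as solution or suspension. Six to ten mice per group. Percent ILS was (T/C − 1) × 100 on mean survival time, with a 30-day observation period.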

L1210 [3] = test: Antitumor activity against mouse L1210 cells allografted in BDF1 mouse assessed as increase of host life span at 200 mg/kg, po qd for 5 days; assay type: functional; in short: as §2
L1210 [4] = test: Antitumor activity against mouse L1210 cells allografted in BDF1 mouse assessed as increase of host life span at 25 mg/kg, ip qd for 5 days; assay type: functional; details: route intraperitoneal; in short: as §1
[5] = Toxicity in ip dosed ICR mouse up to 3 weeks; assay type: organism-based; details: in vivo
In short: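 Maximum tolerated dose was set from a single ip injection into three female ICR mice weighing 20–21 g, followed by 3 weeks of observation.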

L1210 [6] = test: Antitumor activity against mouse L1210 cells allografted in BDF1 mouse assessed as increase of host life span at 100 mg/kg, ip qd for 5 days; assay type: functional; details: route intraperitoneal; in short: as §1

SMILES | Activity (L1210 [1]) | Activity (L1210 [2]) | Activity (L1210 [3]) | Activity (L1210 [4]) | MTD at 504 h [5] | Activity (L1210 [6])
CCCC(=O)OCCCCCCCCCCC(=O)OC[C@H]1O[C@@H]2[C@H](Oc3nc(=N)ccn32)[C@@H]1OC(=O)CCCCCCCCCCOC(=O)CCC.Cl | 5.1% | 13.3% | 33.3% | 66.7% | 300 mg/kg | 86.7%
CCCCCCCCCCCOC(=O)CCC(=O)OC[C@H]1O[C@@H]2[C@H](Oc3nc(=N)ccn32)[C@@H]1OC(=O)CCC(=O)OCCCCCCCCCCC.Cl | 15.4% | 10.8% | – | 43.6% | 750 mg/kg | 94.6%
CCCCSCCCCCCCCCCC(=O)OC[C@H]1O[C@@H]2[C@H](Oc3nc(=N)ccn32)[C@@H]1OC(=O)CCCCCCCCCCSCCCC.Cl | 26.7% | 4% | 13.3% | 164% | 500 mg/kg | >624.3%
CCCCC(=O)O[C@H]1[C@H]2Oc3nc(=N)ccn3[C@@H]2O[C@@H]1COP(=O)(O)O | 15.8% | 22.7% | 45.6% | 37% | 750 mg/kg | 64.6%
Cc1ccc(C(=O)OC[C@H]2O[C@@H]3[C@H](Oc4nc(=N)ccn43)[C@@H]2OC(=O)c2ccc(C)cc2)cc1.Cl | – | 14.7% | 30.7% | 37.3% | 750 mg/kg | 81.3%
CC(C)(C)c1ccc(C(=O)OC[C@H]2O[C@@H]3[C@H](Oc4nc(=N)ccn43)[C@@H]2OC(=O)c2ccc(C(C)(C)C)cc2)cc1.Cl | 26.7% | 22.7% | 26.7% | 84% | 300 mg/kg | 116.7%
CCCCCCCCCCCCCCCC(=O)OC[C@H]1O[C@@H]2[C@H](Oc3nc(=N)ccn32)[C@@H]1OC(=O)CCCCCCCCCCCCCCC.Cl | 59% | 0% | 22.5% | 151.3% | 750 mg/kg | >528.2%
